Laboratory results published in ChEMBL document CHEMBL4311940, “Design, Synthesis, and Biological Evaluation of 4-Methyl Quinazoline Derivatives as Anticancer Agents Simultaneously Targeting Phosphoinositide 3-Kinases and Histone Deacetylases” (J Med Chem, 2019).

What was measured:
Huh-7 = assay: Antiproliferative activity against human HuH7 cells after 96 hrs by MTT assay; assay type: functional, cell-based; conditions: Huh-7, 96 h
HCT-116 [1] = assay: Induction of apoptosis in human HCT116 cells assessed as live cells at 500 nM after 48 hrs by Annexin V-FITC/propidium iodide staining-based flow cytometric analysis (reference value: 89.6%); assay type: functional
[2] = Cmax in ICR mouse at 30 mg/kg, po measured after 0.083 to 24 hrs by LC/MS/MS analysis; assay type: ADME, organism-based; parameters: dose 30 mg/kg, route oral; conditions: in vivo
How it was run: (§1)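 ICR mice; iv 3 mg/kg in 10% DMSO/saline (3 mice/group), blood at 0.033, 0.083, 0.25, 0.5, 1, 2, 4, 8, 12, 24 h; po 30 mg/kg as 0.5% cmc/0.3% Tween 80 suspension (5 mice/group), blood at 0.083–24 h. Plasma extracted with acetonitrile, LC/MS/MS; parameters by noncompartmental analysis.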

[3] = Mutagenicity in Salmonella typhimurium TA1535 at 5 to 500 ug/plate in absence of s9 mix by Ames test; assay type: toxicity; conditions: salmonella enterica subsp. enterica serovar typhimurium
How it was run: (§2)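 Plate incorporation method at 5, 50 and 500 μg/plate, with and without S9 activation. At least three plates per dose, incubated 72 h at 37 °C, revertants counted. Mean revertants compared with vehicle and positive controls.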

NCI-H460 = assay: Antiproliferative activity against human NCI-H460 cells after 96 hrs by MTT assay; assay type: functional, cell-based; conditions: NCI-H460, 96 h
HCT-116 [4] = assay: Induction of apoptosis in human HCT116 cells assessed as necrotic cells at 500 nM after 48 hrs by Annexin V-FITC/propidium iodide staining-based flow cytometric analysis (reference value: 5.23%); assay type: functional
MDA-MB-453 = assay: Antiproliferative activity against human MDA-MB-453 cells after 96 hrs by MTT assay; assay type: functional, cell-based; conditions: MDA-MB-453, 96 h
Histone deacetylase 4 = Histone deacetylase 4 (Homo sapiens, UniProt P56524); assay: Inhibition of recombinant human full length HDAC4 expressed in baculovirus infected Sf9 insect cells using Ac-peptide as substrate preincubated for 15 mins followed by substrate addition and measured after 1 hr
Sequence of Histone deacetylase 4 (P56524 whole entry, canonical isoform): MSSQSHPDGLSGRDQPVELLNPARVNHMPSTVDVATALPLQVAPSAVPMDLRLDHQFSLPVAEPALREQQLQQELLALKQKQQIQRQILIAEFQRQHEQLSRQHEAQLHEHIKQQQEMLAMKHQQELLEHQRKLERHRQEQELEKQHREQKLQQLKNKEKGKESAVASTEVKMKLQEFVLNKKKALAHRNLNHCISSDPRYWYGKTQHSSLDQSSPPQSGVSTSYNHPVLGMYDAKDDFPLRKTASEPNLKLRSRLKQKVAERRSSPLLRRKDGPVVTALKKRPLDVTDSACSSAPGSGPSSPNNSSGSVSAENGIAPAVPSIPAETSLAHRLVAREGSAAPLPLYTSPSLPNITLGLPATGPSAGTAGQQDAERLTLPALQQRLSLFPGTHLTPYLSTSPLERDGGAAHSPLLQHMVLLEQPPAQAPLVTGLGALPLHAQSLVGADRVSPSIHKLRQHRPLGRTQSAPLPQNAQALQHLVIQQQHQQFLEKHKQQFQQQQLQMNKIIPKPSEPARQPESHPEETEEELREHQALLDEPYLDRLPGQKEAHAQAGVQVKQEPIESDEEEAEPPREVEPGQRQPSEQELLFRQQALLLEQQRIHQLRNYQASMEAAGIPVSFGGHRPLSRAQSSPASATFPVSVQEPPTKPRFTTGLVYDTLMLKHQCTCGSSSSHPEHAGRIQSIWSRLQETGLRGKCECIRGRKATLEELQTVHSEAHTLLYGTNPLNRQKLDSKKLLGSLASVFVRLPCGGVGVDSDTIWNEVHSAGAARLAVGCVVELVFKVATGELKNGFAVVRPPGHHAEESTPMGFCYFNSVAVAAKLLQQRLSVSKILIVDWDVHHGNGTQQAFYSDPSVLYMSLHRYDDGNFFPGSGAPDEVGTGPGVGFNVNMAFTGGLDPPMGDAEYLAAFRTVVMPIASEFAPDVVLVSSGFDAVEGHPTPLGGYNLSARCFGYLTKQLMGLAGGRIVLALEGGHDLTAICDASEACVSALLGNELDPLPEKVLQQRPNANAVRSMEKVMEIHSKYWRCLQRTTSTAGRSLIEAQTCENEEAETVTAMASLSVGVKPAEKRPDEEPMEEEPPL
How it was run: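 Recombinant HDAC isoforms mixed with serially diluted compound in assay buffer for 15 min at room temperature. Ac-peptide substrate then added and incubated 1 h at room temperature. Signal read on a plate reader; IC50 by curve fitting.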

Bel-7402 = assay: Antiproliferative activity against human Bel7402 cells after 96 hrs by MTT assay; assay type: functional, cell-based; conditions: Bel-7402, 96 h
[5] = Mutagenicity in Salmonella typhimurium TA98 at 5 to 500 ug/plate in presence of s9 mix by Ames test; assay type: toxicity, subcellular; conditions: salmonella enterica subsp. enterica serovar typhimurium; how it was run: as §2
[6] = molecular target: Phosphatidylinositol 4,5-bisphosphate 3-kinase catalytic subunit gamma isoform (Homo sapiens, UniProt P48736); assay: Inhibition of recombinant human His-tagged PIK3CG expressed in baculovirus expression system using PIP2 as substrate incubated for 1 hr by ADP-glo assay
Sequence of Phosphatidylinositol 4,5-bisphosphate 3-kinase catalytic subunit gamma isoform (P48736 whole entry, canonical isoform): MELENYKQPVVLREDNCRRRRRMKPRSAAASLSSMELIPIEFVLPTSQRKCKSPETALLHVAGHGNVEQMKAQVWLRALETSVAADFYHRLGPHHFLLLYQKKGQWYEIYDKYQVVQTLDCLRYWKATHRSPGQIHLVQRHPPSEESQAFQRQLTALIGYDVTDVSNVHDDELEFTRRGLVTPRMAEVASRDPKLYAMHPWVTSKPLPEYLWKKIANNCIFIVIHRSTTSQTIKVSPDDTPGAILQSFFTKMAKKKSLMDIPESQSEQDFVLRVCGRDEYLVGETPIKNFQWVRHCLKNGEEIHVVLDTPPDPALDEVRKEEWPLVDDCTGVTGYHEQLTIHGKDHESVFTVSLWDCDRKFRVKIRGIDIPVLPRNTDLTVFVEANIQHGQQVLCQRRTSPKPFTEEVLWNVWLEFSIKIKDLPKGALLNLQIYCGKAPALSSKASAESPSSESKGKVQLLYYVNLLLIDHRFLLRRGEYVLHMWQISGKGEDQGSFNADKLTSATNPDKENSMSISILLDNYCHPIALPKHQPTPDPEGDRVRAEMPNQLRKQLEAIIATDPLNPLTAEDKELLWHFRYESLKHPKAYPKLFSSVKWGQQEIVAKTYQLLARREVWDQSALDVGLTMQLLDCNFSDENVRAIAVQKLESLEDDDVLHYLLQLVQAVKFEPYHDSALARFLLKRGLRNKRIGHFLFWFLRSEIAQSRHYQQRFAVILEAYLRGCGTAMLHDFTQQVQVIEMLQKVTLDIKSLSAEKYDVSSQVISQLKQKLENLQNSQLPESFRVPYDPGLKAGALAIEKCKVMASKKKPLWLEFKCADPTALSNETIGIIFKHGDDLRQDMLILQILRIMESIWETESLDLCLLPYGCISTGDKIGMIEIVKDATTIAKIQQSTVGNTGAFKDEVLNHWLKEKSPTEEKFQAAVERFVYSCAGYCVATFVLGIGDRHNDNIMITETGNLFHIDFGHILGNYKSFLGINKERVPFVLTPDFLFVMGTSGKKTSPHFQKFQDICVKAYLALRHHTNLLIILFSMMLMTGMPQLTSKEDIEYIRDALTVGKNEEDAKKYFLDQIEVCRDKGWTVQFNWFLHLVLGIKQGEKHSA
How it was run: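 Recombinant PI3Kβ, -γ or -δ, serially diluted compound, PIP2 substrate and ATP combined in kinase buffer. Incubated 1 h at room temperature in the dark, then stopped with ADP-Glo reagent. Luminescence read after kinase detection reagent; IC50 by curve fitting.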

[7] = AUC (0 to infinity) in ICR mouse at 30 mg/kg, po measured after 0.083 to 24 hrs by LC/MS/MS analysis; assay type: ADME, organism-based; parameters: dose 30 mg/kg, time infinity, route oral; conditions: in vivo; how it was run: as §1
[8] = molecular target: Serine/threonine-protein kinase mTOR (Homo sapiens, UniProt P42345); assay: Inhibition of recombinant human N-terminal FLAG-tagged mTOR (1362 to end amino acids) using ULight-4E-BP1 as substrate incubated for 1 hr by LANCE Ultra assay
How it was run: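 mTOR protein, compound, ULight-4E-BP1 (Thr37/46) peptide and ATP in kinase buffer, 30 min at room temperature. LANCE detection buffer with EDTA and Eu-anti-phospho-4E-BP1 (Thr37/46) antibody added, then 1 h equilibration at room temperature. TR-FRET read; IC50 by curve fitting.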

HCT-116 [9] = assay: Induction of apoptosis in human HCT116 cells assessed as early apoptotic cells at 500 nM after 48 hrs by Annexin V-FITC/propidium iodide staining-based flow cytometric analysis (reference value: 1.33%); assay type: functional
HGC-27 = assay: Antiproliferative activity against human HGC27 cells after 96 hrs by MTT assay; assay type: functional, cell-based; conditions: HGC-27, 96 h
[10] = Mutagenicity in Salmonella typhimurium TA98 at 5 to 500 ug/plate in absence of s9 mix by Ames test; assay type: toxicity; conditions: salmonella enterica subsp. enterica serovar typhimurium; how it was run: as §2
[11] = Oral bioavailability in ICR mouse at 30 mg/kg measured after 0.083 to 24 hrs by LC/MS/MS analysis; assay type: ADME, organism-based; conditions: in vivo
How it was run: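 Male-unspecified ICR mice, 3 per group iv (3 mg/kg in 10% DMSO/saline) and 5 per group po (30 mg/kg in 0.5% cmc/0.3% Tween 80). Blood sampled 0.033 (iv) or 0.083 (po) to 24 h. Plasma extracted with acetonitrile, analysed by LC/MS/MS; noncompartmental analysis.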

[12] = Drug concentration in human HCT116 cells assessed per million cells at 25 uM after 1 hr by LC/MS/MS analysis; assay type: ADME, cell-based; conditions: hct-116, 1 h
How it was run: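 HCT116 cells seeded overnight, exposed 1 h to 25 μM compound in 4 wells, washed three times with PBS; one well trypsinized for cell count, three scraped, sonicated, acetonitrile-extracted, LC/MS/MS; nmol per million cells = concentration × total volume / cell number.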

HCT-116 [13] = assay: Induction of cell cycle arrest in human HCT116 cells assessed as accumulation at G1 phase at 100 to 500 nM after 24 hrs by propidium iodide/RNase staining-based FACS analysis; assay type: functional
How it was run: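 HCT116 cells cultured overnight in 6-well plates, exposed to compound at various concentrations for 24 h; FxCycle PI/RNase staining and flow cytometry for cell cycle phase distribution.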

[14] = Mutagenicity in Salmonella typhimurium TA97 at 5 to 500 ug/plate in absence of s9 mix by Ames test; assay type: toxicity; conditions: salmonella enterica subsp. enterica serovar typhimurium; how it was run: as §2
HCT-116 [15] = assay: Antiproliferative activity against human HCT116 cells after 96 hrs by MTT assay; assay type: functional, cell-based; conditions: HCT-116, 96 h
[16] = AUC (0 to t) in ICR mouse at 3 mg/kg, iv measured after 0.033 to 24 hrs by LC/MS/MS analysis; assay type: ADME, organism-based; parameters: dose 3 mg/kg, time upper 24 hr, time lower 0.033 hr, route intravenous; conditions: in vivo; how it was run: as §1
HCT-116 [17] = assay: Induction of apoptosis in human HCT116 cells assessed as late apoptotic cells at 20 nM after 48 hrs by Annexin V-FITC/propidium iodide staining-based flow cytometric analysis (reference value: 3.87%); assay type: functional
THP-1 = assay: Antiproliferative activity against human THP1 cells after 96 hrs by MTT assay; assay type: functional, cell-based; conditions: THP-1, 96 h
[18] = Mutagenicity in Salmonella typhimurium TA1535 at 5 to 500 ug/plate in presence of s9 mix by Ames test; assay type: toxicity, subcellular; conditions: salmonella enterica subsp. enterica serovar typhimurium; how it was run: as §2
MCF7 = assay: Antiproliferative activity against human MCF7 cells after 96 hrs by MTT assay; assay type: functional, cell-based; conditions: MCF7, 96 h
HCT-116 [19] = assay: Induction of apoptosis in human HCT116 cells assessed as live cells at 20 nM after 48 hrs by Annexin V-FITC/propidium iodide staining-based flow cytometric analysis (reference value: 89.6%); assay type: functional

Row | SMILES | IC50 (Huh-7) [µM] | Activity (HCT-116 [1]) [%] | Cmax [2] [ng/mL] | Activity [3] | IC50 (NCI-H460) [µM] | Activity (HCT-116 [4]) [%] | IC50 (MDA-MB-453) [µM] | IC50 (Histone deacetylase 4) [µM] | IC50 (Bel-7402) [µM] | Activity [5] | IC50 [6] [µM] | IC50 [8] [µM] | Activity (HCT-116 [9]) [%] | IC50 (HGC-27) [µM] | Activity [10] | Drug metabolism [12] | Activity (HCT-116 [13]) | Activity [14] | IC50 (HCT-116 [15]) [µM] | IC90 (HCT-116 [15]) [µM] | further results
1 | COc1ncc(-c2cc(OCCCCCCC(=O)NO)c3ncnc(C)c3c2)cc1F | 2.5 | 67.9 | 143 | Non-Toxic | 3 | 3.64 | 0.3 | > 1 | 5.2 | Non-Toxic | 0.067 | 2.86 | 18.2 | 0.11 | Non-Toxic | Metabolite_Detected | Dose-dependent effect | Non-Toxic | 0.15 | 48 | AUC(0-inf) ([7]; ICR): 274 ng·h/mL; bioavailability ([11]; ICR): 4.2%; AUC(0-t) [16]: 551 ng·h/mL; Activity (HCT-116 [17]): 5.48%; IC50 (THP-1): 5.4 µM; Activity [18]: Non-Toxic; IC50 (MCF7): 2 µM; Activity (HCT-116 [19]): 88.6%
2 | COc1ccc(-c2cc(OCCN(C)c3ncc(C(=O)NO)cn3)c3ncnc(C)c3c2)cn1 | 0.24 | 43.8 | 9.39 | Non-Toxic | 2.7 | 2.82 | 0.004 | 0.972 | 1.6 | Non-Toxic | 0.467 | 6.26 | 29.1 | 0.014 | Non-Toxic | Metabolite_Detected | Dose-dependent effect | Non-Toxic | 0.007 | 2.8 | AUC [7]: 51.4 ng·h/mL; F [11]: 1.7%; AUC(0-t) [16]: 133 ng·h/mL; Activity (HCT-116 [17]): 5.89%; IC50 (THP-1): 0.91 µM; Activity [18]: Non-Toxic; IC50 (MCF7): 1.1 µM; Activity (HCT-116 [19]): 83.6%
